Legend:
[1] = Cytotoxicity against African green monkey Vero cells measured after 3 days by CelltiterGlo luminescence assay; assay type: cell-based; conditions: chlorocebus sabaeus
Summary of the method: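 Vero cells seeded and left overnight; growth medium then replaced by serial compound dilutions, added in triplicate; medium-only wells defined 0% cytotoxicity. On day 3 cells were lysed and ATP content measured by luciferase luminescence (CellTiter-Glo); CC50 obtained from a 4-PL curve fit.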

[2] = tested on: RL; assay: Cytotoxicity against human RL cells after 72 hrs by MTS assay; assay type: functional, cell-based
Summary of the method: (§1)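 Commercial screen: tumour cells seeded at 0.5 to 100 x 10³ cells/well the day before dosing, then exposed 72 h to compound in duplicate, 9 serial 3.16-fold dilutions from 198 µM top concentration. MTS added for a further 4 h at 37 °C, absorbance read; IC50 taken as 50% inhibition of viability by curve fitting.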

[3] = tested on: MV4-11; assay: Cytotoxicity against human MV411 cells after 72 hrs by MTS assay; assay type: functional, cell-based; conditions: MV4-11, 72 h; summary of the method: as §1
[4] = tested on: SW-620; assay: Cytotoxicity against human SW620 cells after 72 hrs by MTS assay; assay type: functional, cell-based; conditions: SW-620, 72 h; summary of the method: as §1
[5] = Cytotoxicity against human Hs445 cells after 72 hrs by MTS assay; assay type: functional, cell-based; conditions: Hs 445, 72 h; summary of the method: as §1
[6] = tested on: Chikungunya virus; assay: Antiviral activity against Chikungunya virus infected in African green monkey Vero cells assessed as reduction in virus-induced cytopathic effect pretreated for 1 hr followed by viral infection measured after 3 days by crystal violet staining based assay; assay type: functional, organism-based
[7] = tested on: HEL 92.1.7; assay: Cytotoxicity against human HEL 92.1.7 cells after 72 hrs by MTS assay; assay type: functional, cell-based; conditions: HEL 92.1.7, 72 h; summary of the method: as §1
[8] = tested on: MIA PaCa-2; assay: Cytotoxicity against human MIAPaCa2 cells after 72 hrs by MTS assay; assay type: functional, cell-based; conditions: MIA PaCa-2, 72 h; summary of the method: as §1
[9] = tested on: MCF7; assay: Cytotoxicity against human MCF7 cells after 72 hrs by MTS assay; assay type: functional, cell-based; conditions: MCF7, 72 h; summary of the method: as §1
[10] = Half life in acetone d6 at pH 7.6 Trizma buffer by 31P NMR analysis; assay type: physicochemical; conditions: Trizma buffer with acetone-d6, pH 7.6
Summary of the method: (§2)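 ProTide (5.0 mg) dissolved in acetone-d6 (0.15 mL) plus Trizma buffer pH 7.6 (0.30 mL), treated with carboxypeptidase Y; conversion followed by ³¹P NMR over 14 h.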

[11] = target: T1, Carboxypeptidase Y (Saccharomyces cerevisiae (strain ATCC 204508 / S288c) (Baker's yeast), UniProt P00729); assay: Prodrug activation assessed as yeast carboxypeptidase Y mediated (2S)-2-((((2R,3S,4R,5R)-5-(6-azido-5-fluoro-2,4-dioxo-3,4-dihydropyrimidin-1(2H)-yl)-3,4-dihydroxytetrahydrofuran-2-yl)methoxy)(hydroxy)phosphorylamino)propanoic acid formation at pH 7.6 measured within 60 mins by 31P NMR analysis; conditions: pH 7.6, 1 h; summary of the method: as §2
T1 sequence (P00729 whole entry): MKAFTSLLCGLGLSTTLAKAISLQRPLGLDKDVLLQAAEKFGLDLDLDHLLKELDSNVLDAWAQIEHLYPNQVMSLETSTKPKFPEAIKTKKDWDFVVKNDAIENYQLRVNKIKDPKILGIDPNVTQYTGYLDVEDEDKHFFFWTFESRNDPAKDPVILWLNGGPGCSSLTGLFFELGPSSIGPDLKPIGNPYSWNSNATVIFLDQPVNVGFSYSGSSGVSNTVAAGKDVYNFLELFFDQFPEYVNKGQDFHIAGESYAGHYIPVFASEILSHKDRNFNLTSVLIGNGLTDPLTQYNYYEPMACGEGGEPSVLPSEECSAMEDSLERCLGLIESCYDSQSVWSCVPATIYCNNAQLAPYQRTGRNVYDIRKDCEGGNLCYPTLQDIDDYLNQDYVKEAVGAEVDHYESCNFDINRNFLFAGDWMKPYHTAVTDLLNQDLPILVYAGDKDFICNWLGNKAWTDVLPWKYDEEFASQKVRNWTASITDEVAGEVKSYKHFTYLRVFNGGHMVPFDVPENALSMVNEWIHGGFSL

[12] = target: T1, Carboxypeptidase Y; assay: Prodrug activation assessed as yeast carboxypeptidase Y mediated (2S)-2-((((2R,3S,4R,5R)-5-(6-azido-5-fluoro-2,4-dioxo-3,4-dihydropyrimidin-1(2H)-yl)-3,4-dihydroxytetrahydrofuran-2-yl)methoxy)(phenoxy)phosphorylamino)propanoic acid formation at pH 7.6 measured within 10 mins by 31P NMR analysis; conditions: pH 7.6, 10 min; summary of the method: as §2
[13] = target: T1, Carboxypeptidase Y; assay: Prodrug activation assessed as yeast carboxypeptidase Y mediated diastereoisomer formation at pH 7.6 by 31P NMR analysis; summary of the method: as §2

CCCCCCOC(=O)[C@H](C)NP(=O)(OC[C@H]1O[C@@H](n2c(C)c(F)c(=O)[nH]c2=O)[C@H](O)[C@@H]1O)Oc1ccccc1 (stereo partly specified)
CC50 at 72 h [1]: > 200 µM | IC50 [2]: > 50 µM | IC50 [3]: > 50 µM | IC50 [4]: > 50 µM | IC50 [5]: > 50 µM | EC50 [6]: > 200 µM | IC50 [7]: > 50 µM | IC50 [8]: > 50 µM | IC50 [9]: > 50 µM

C[C@H](NP(=O)(O)OC[C@H]1O[C@@H](n2c(N=[N+]=[N-])c(F)c(=O)[nH]c2=O)[C@H](O)[C@@H]1O)C(=O)O
half-life [10]: < 5 min | Drug metabolism [11]: 7.17 ppm

Cc1c(F)c(=O)[nH]c(=O)n1[C@@H]1O[C@H](COP(=O)(N[C@@H](C)C(=O)OCC(C)(C)C)Oc2cccc3ccccc23)[C@@H](O)[C@H]1O (stereo partly specified)
CC50 at 72 h [1]: 81.3 µM | IC50 [2]: > 50 µM | IC50 [3]: > 50 µM | IC50 [4]: > 50 µM | IC50 [5]: > 50 µM | EC50 [6]: > 200 µM | IC50 [7]: > 50 µM | IC50 [8]: > 50 µM | IC50 [9]: > 50 µM

C[C@H](NP(=O)(OC[C@H]1O[C@@H](n2c(N=[N+]=[N-])c(F)c(=O)[nH]c2=O)[C@H](O)[C@@H]1O)Oc1ccccc1)C(=O)O (stereo partly specified)
Drug metabolism [12]: 4.68 to 4.87 ppm

CCCCCOC(=O)[C@H](C)NP(=O)(OC[C@H]1O[C@@H](n2c(I)c(F)c(=O)[nH]c2=O)[C@H](O)[C@@H]1O)Oc1ccccc1 (stereo partly specified)
IC50 [2]: 0.8 µM | IC50 [3]: 0.2 µM | IC50 [4]: 1.12 µM | IC50 [5]: 2.6 µM | IC50 [7]: 0.5 µM | IC50 [8]: 1.31 µM | IC50 [9]: 7.83 µM

CCCCCCOC(=O)[C@H](C)NP(=O)(OC[C@H]1O[C@@H](n2c(N=[N+]=[N-])c(F)c(=O)[nH]c2=O)[C@H](O)[C@@H]1O)Oc1cccc2ccccc12 (stereo partly specified)
IC50 [2]: 9 µM | IC50 [3]: 6.2 µM | IC50 [4]: 21 µM | IC50 [5]: 6 µM | IC50 [7]: 10 µM | IC50 [8]: 24 µM | IC50 [9]: 31 µM

CCCCCCOC(=O)[C@H](C)NP(=O)(OC[C@H]1O[C@@H](n2c(N=[N+]=[N-])c(F)c(=O)[nH]c2=O)[C@H](O)[C@@H]1O)Oc1ccccc1 (stereo partly specified)
Drug metabolism [13]: 3.64 to 3.82 ppm | IC50 [2]: 20 µM | IC50 [3]: 9 µM | IC50 [4]: 38 µM | IC50 [5]: 18 µM | IC50 [7]: 39 µM | IC50 [8]: > 50 µM | IC50 [9]: > 50 µM

Cc1c(F)c(=O)[nH]c(=O)n1[C@@H]1O[C@H](COP(=O)(N[C@@H](C)C(=O)OCc2ccccc2)Oc2ccccc2)[C@@H](O)[C@H]1O (stereo partly specified)
IC50 [2]: > 50 µM | IC50 [3]: > 50 µM | IC50 [4]: > 50 µM | IC50 [5]: > 50 µM | IC50 [7]: > 50 µM | IC50 [8]: > 50 µM | IC50 [9]: > 50 µM

Cc1c(F)c(=O)[nH]c(=O)n1[C@@H]1O[C@H](COP(=O)(N[C@@H](C)C(=O)OCc2ccccc2)Oc2cccc3ccccc23)[C@@H](O)[C@H]1O (stereo partly specified)
CC50 at 72 h [1]: > 200 µM | IC50 [2]: > 50 µM | IC50 [3]: > 50 µM | IC50 [4]: > 50 µM | IC50 [5]: > 50 µM | EC50 [6]: > 200 µM | IC50 [7]: > 50 µM | IC50 [8]: > 50 µM | IC50 [9]: > 50 µM

C[C@H](NP(=O)(OC[C@H]1O[C@@H](n2c(I)c(F)c(=O)[nH]c2=O)[C@H](O)[C@@H]1O)Oc1ccccc1)C(=O)OC1CCCCC1 (stereo partly specified)
IC50 [2]: 2.6 µM | IC50 [3]: 0.74 µM | IC50 [4]: 4.84 µM | IC50 [5]: 3.8 µM | IC50 [7]: 4.1 µM | IC50 [8]: 4.57 µM | IC50 [9]: 8.12 µM
